Experimental data reported in ChEMBL document CHEMBL1130319, “Preparation, DNA binding, and in vitro cytotoxicity of a pair of enantiomeric platinum(II) complexes, [(R)- and (S)-3-aminohexahydroazepine]dichloroplatinum(II). Crystal structure of the S enantiomer” (J Med Chem, 1997).

Key:
Assay type in all cases: functional, cell-based
[1] = test system: BL13/0; assay: In vitro cytotoxicity was determined by using cultures of human bladder (BL13/0) cancer cells by MTT assay
How it was run: (§1)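 Monolayers in RPMI 1640 with 10% FCS, 37 °C, 7.5% CO2/5% O2/85% N2. Trypsinized, 5000 cells/well, 24 h preincubation. Complexes in 0.9% NaCl saline, final 0–200 μM, 96 h exposure; washed. MTT 1 mg/mL in FCS-free medium, 4 h at 37 °C, formazan in 2-propanol, OD 570 nm. Viability % of untreated; 4 or 6 replicates; IR50 from dose-response curves.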

[2] = test system: DU-145; assay: In vitro cytotoxicity was determined by using cultures of human prostate (DU145) cancer cells by SRB assay
How it was run: (§2)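 Cells grown in RPMI 1640/10% FCS under 7.5% CO2, 5% O2. Seeded at 5000 cells/well for 24 h, then given complexes (saline stock diluted in medium) at final 0–200 μM for 96 h. Fixed in cold 10% TCA 30 min at 4 °C, stained with 0.4% SRB in 1% acetic acid 15 min, dye solubilized in 10 mM Tris, A570. Percent of control from 4 or 6 replicates; IR50 read from curves.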

[3] = test system: PC-9; assay: In vitro cytotoxicity was determined by using cultures of human resistant lung (PC9cisR) cancer cells by MTT assay; how it was run: as §1
[4] = test system: PC-9; assay: In vitro cytotoxicity was determined by using cultures of human resistant lung (PC9cisR) cancer cells by SRB assay; how it was run: as §2
[5] = test system: BL13/0; assay: In vitro cytotoxicity was determined by using cultures of human bladder (BL13/0) cancer cells by SRB assay; how it was run: as §2
[6] = test system: PC-9; assay: In vitro cytotoxicity was determined by using cultures of human lung (PC9) cancer cells by MTT assay; how it was run: as §1
[7] = test system: DU-145; assay: In vitro cytotoxicity was determined by using cultures of human prostate (DU145) cancer cells by MTT assay; how it was run: as §1
[8] = test system: PC-9; assay: In vitro cytotoxicity was determined by using cultures of human lung (PC9) cancer cells by SRB assay; how it was run: as §2

In the case of CISPLATIN, the IC50 [1] is reported as 1.9 µM, the IC50 [2] is reported as 1 µM and the IC50 [3] is reported as 11.7 µM. The IC50 [4] was > 17.5 µM, the IC50 [5] was 9.5 µM and the IC50 [6] was 1.4 µM. For the same substance, the IC50 [7] was 1.8 µM.

“8,8-platinumdichloro-(6R)-1,7-diazoniabicyclo[4.2.1]nonane” was tested, and the IC50 [8] was 11 µM, the IC50 [1] was 1.3 µM and the IC50 [2] was 3.3 µM. For the same substance, the IC50 [3] was 16 µM, the IC50 [4] was 27.3 µM and the IC50 [5] was 7.2 µM. It also gave an IC50 [6] of 5.9 µM and an IC50 [7] of 2.9 µM.
